Inconclusive results are not listed.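 How the source made its calls, unless noted: active means growth inhibition above 25% in both replicates, a cutoff set 3 SD above the mean; inconclusive means above 25% in only one replicate; inactive means the rest.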
Tests used:
[1] = S. cerevisiae growth inhibition in permissive medium (OD615), pilot counter-assay for S. cerevisiae lifespan shortening project, permissive growth control (AID 705); details: OD615, 24 h, at 10 µM, hits give high values
Method in brief: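 Material: engineered DeaD yeast; compound dosing: one dose 10 µM, DMSO 0.25% final; measure: yeast growth inhibition indicated by reduced 24 h OD615; detection: OD615 turbidity read; incubation: cells pre-grown 4 h, then 24 h compound exposure, 30 °C humidified; medium: permissive synthetic complete medium with raffinose and galactose carbon sources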

[2] = S. cerevisiae growth inhibition in restrictive medium, OD615, pilot screen, restrictive growth control, yeast lifespan reduction project (AID 706;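 active means growth inhibition above a set limit, 3 SD over mean compound inhibition, in both replicates, cut at about 43% in these data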;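 further: modified DeaD lifespan yeast strain shifted to restrictive glucose medium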); details: OD615, 48 h, at 10 µM, hits give high values
Method in brief: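 material = engineered S. cerevisiae DeaD strain | medium = glucose-based CSMM-D restrictive medium | times = 4 h pre-incubation, 48 h exposure at 30 °C | technique = OD615 absorbance reading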

[3] = doxorubicin toxicity protection in MRP-1 cells – H69AR cells, CellTiter-Glo, duplicate, MRP-1 activator project, pilot screen (AID 807;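 active means viability increase at or above a cutoff of the median across tested compounds plus 3 SD, cut at about 8.5% in these data, passing the limit was not always enough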;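 further: compound pretreatment 18-22 h then 72 h combined with doxorubicin; 0% = doxorubicin alone and 100% = vehicle without doxorubicin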); details: H69AR viability with doxorubicin, CellTiter-Glo luminescence; at 10 µM; hits give high values
[4] = viability of HCT116 without oncogenic beta-catenin – human colon tumor cells, pilot screen (AID 823;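 active means cell viability at or below a set limit in both duplicate runs, the limit being the all-compound median minus 4 SD, cut at about 23% in these data, passing the limit was not always enough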;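 further: 0% = wells killed by 20 µM Hyamine and 100% = untreated DMSO cell wells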); details: HCT116 beta-catenin knockout viability, CellTiter-Glo, 60 h; at 10 µM; hits give low values
[5] = viability of PTEN-null HCT116 cells – cell-based, HCT116 clonal line, CellTiter-Glo, pilot screen (AID 824;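 active means viability at or below 27.92% in each of two runs, the all-compound median minus 4 SD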;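 further: 0% = 20 µM Hyamine control and 100% = vehicle cell control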); details: HCT116 PTEN-deleted viability, 60 h, at 10 µM, hits give low values
[6] = RAM pathway blockade in budding yeast – dse1pr::URA3 reporter, 5-FOA selection, pilot screen (AID 869;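 active means inhibition over a set limit, the all-compound mean plus 3 SD, in both replicate runs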;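 further: 0% = DMSO wells with no growth and 100% = 10 µM 1-NA-PP1 with full growth; RAM network block rescues cells from 5-FOA so hits raise OD615 growth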); details: S. cerevisiae dse1pr::URA3 5-FOA growth, OD615, 2 d; at 10 µM; hits give high values; strain carries analog-sensitive mutant Cbk1 kinase
[7] = RAM signaling pathway blockade in yeast – S. cerevisiae, Pdr1DBD-CYC8 efflux-inhibited sensitized strain, primary screen (AID 1298;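 active means RAM network inhibition above 8.4% in each of two replicates, 3 SD over the compound average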;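 further: 0% = DMSO untreated cells without growth and 100% = 10 µM 1-NA-PP1 full growth; higher means more yeast growth rescued from 5-FOA killing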); details: S. cerevisiae cbk1-as DSE1-URA3 strain, 5-FOA growth OD615, 2 d; at 50 µM; hits give high values

COc1cccc(-c2nc(CS(=O)CC(=O)NCc3ccccc3Cl)c(C)o2)c1 (stereo not drawn)
inactive: growth inhibition [1] -0.545% | growth inhibition [2] 5.44% | viability increase [3] -3.78% | viability [4] 92.4% | viability [5] 91.9% | inhibition [6] 0.79% | RAM network inhibition [7] 10%

O=C(Oc1ccccc1)c1cccc(N2C(=O)CCC2=O)c1
inactive: growth inhibition [1] -1.76% | growth inhibition [2] 0.85% | viability increase [3] -1.06% | viability [4] 105% | viability [5] 105% | inhibition [6] 1.27% | RAM network inhibition [7] 1.74%

CC(C)Cn1c(CNC(=O)c2ccccc2)nc2ccccc21
inactive: growth inhibition [1] -4.34% | growth inhibition [2] -13.4% | viability increase [3] -2.23% | viability [4] 99.6% | viability [5] 93.1% | inhibition [6] 0.785% | RAM network inhibition [7] -0.78%

COc1ccccc1NC(=O)c1cccc(S(=O)(=O)N2CCOCC2)c1
inactive: growth inhibition [1] 7.87% | growth inhibition [2] 0.14% | viability increase [3] -0.79% | viability [4] 103% | viability [5] 96.7% | inhibition [6] 2.99% | RAM network inhibition [7] 0.68%

CN(C)C(=O)N1CCC(C(=O)NCc2ccc(F)cc2)CC1
inactive: growth inhibition [1] 4.29% | growth inhibition [2] 9.94% | viability increase [3] -1.51% | viability [4] 104% | viability [5] 94.7% | inhibition [6] 0.865% | RAM network inhibition [7] 5.08%

COc1ccc(OC)c(C2C(C(=O)Nc3ccccc3OC)=C(C)Nc3nc(CCCO)nn32)c1 (stereo not drawn)
inactive: growth inhibition [1] 4.07% | growth inhibition [2] -1.39% | viability increase [3] -2.08% | viability [4] 98.9% | viability [5] 96.8% | inhibition [6] 3.86% | RAM network inhibition [7] 4.26%

CSc1ccc(S(=O)(=O)Nc2ccc3c(c2)OCCO3)cc1
inactive: growth inhibition [1] -3.2% | growth inhibition [2] -11% | viability increase [3] -3.95% | viability [4] 62.2% | viability [5] 71.9% | inhibition [6] 1.67% | RAM network inhibition [7] -0.87%

CC1=C(C(=O)OCC2CCCO2)C(c2ccccc2)NC(=O)N1 (stereo not drawn)
inactive: growth inhibition [1] -9.26% | growth inhibition [2] -17.9% | viability increase [3] -0.06% | viability [4] 103% | viability [5] 99.8% | inhibition [6] 1.33% | RAM network inhibition [7] -0.93%

Cc1cc2cc(CCNC(=O)CC(C)(C)C)c(=O)[nH]c2cc1C
inactive: growth inhibition [1] -11.3% | growth inhibition [2] -21% | viability increase [3] -0.18% | viability [4] 101% | viability [5] 98.7% | inhibition [6] 2.57% | RAM network inhibition [7] 5.74%

CCOC(=O)CSc1nccc(N(C)C)c1C#N
inactive: growth inhibition [1] -5.06% | growth inhibition [2] 7.88% | viability increase [3] 1.04% | viability [4] 99% | viability [5] 100% | inhibition [6] 0.83% | RAM network inhibition [7] 4.81%

CC(NS(=O)(=O)c1ccc(Br)cc1)C(c1cccs1)N1CCN(C)CC1 (stereo not drawn)
inactive: growth inhibition [1] -5.18% | growth inhibition [2] 3.13% | viability increase [3] -2.85% | viability [4] 78.2% | viability [5] 84.2% | inhibition [6] 0.53% | RAM network inhibition [7] 0.88%

CCN1CCN(C(c2ccccc2)c2sc3nc(C)nn3c2O)CC1 (stereo not drawn)
inactive: growth inhibition [1] 0.24% | growth inhibition [2] 1.3% | viability increase [3] -1.49% | viability [4] 102% | viability [5] 101% | inhibition [6] 1.31% | RAM network inhibition [7] 5.66%

CCN(CC)CCNC(=O)c1sc2nc(-c3ccccc3)cn2c1C
inactive: growth inhibition [1] -2.38% | growth inhibition [2] 6.54% | viability increase [3] -1.73% | viability [4] 83.2% | viability [5] 81.4% | inhibition [6] 0.06% | RAM network inhibition [7] 1.57%

COc1ccccc1NC(=O)c1ccc(S(=O)(=O)N(C)C)cc1
inactive: growth inhibition [1] 0.34% | growth inhibition [2] 6.62% | viability increase [3] -0.55% | viability [4] 108% | viability [5] 105% | inhibition [6] 2.33% | RAM network inhibition [7] -1.21%
